Results as given in ChEMBL document CHEMBL1121495, “Anticandidal activity of pyrimidine-peptide conjugates” (J Med Chem, 1980).

What follows are molecules tested on Candida albicans (assay: Compound was evaluated for inhibition of transport of trimethionine in Candida albicans WD 18-4).
Type: functional
Parameters: concentration or dose not given beside the values
Procedure, shortened: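 Initial uptake rate of radiolabeled (Met)3 into C. albicans WD 18-4 cells grown 6-8 h at 37 °C with aeration. Washed cells (1.4 mg dry wt/mL) preincubated 10 min at 37 °C, mixed with reaction mix of 2% glucose, citrate-phosphate buffer pH 3.5 (0.012 M) and (Met)3 6.06 x 10^-5 M. Samples filtered at intervals, washed, scintillation counted. Competitor included at 10-fold molar excess over (Met)3.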
`CC(C)C[C@H](NC(=O)c1nc(O)nc(O)c1F)C(=O)O` gave an Inhibition of 0%.
`CC(C)C[C@H](NC(=O)[C@H](CC(C)C)NC(=O)c1nc(O)nc(O)c1F)C(=O)O` showed an Inhibition of 40%.
`COC(=O)[C@H](CCSC)NC(=O)[C@H](CCSC)NC(=O)c1cc(O)nc(O)n1` showed an Inhibition of 0%.
`O=C(O)CNC(=O)CNC(=O)c1cc(O)nc(O)n1` was tested, and the Inhibition was 0%.
For `CC(C)CC(NC(=O)C(CC(C)C)NC(=O)c1cc(O)nc(O)n1)C(=O)O` (stereo not given), the Inhibition was 67%.
